Experimental data published in PMC10884804 (Food Chemistry: X, 2024).
Blank lines part the entries; values can stand above or below the substance they belong to. Ends that are not written are not given here. * marks the point of attachment. Dodecyl = CCCCCCCCCCCC*; Octyl = CCCCCCCC*

How the values were obtained:
Pseudomonas [1] = test: MIC by two-fold serial dilution; format: cell-based; conditions: for MIC: two-fold serial dilution, at least three repeats
Shewanella [2] = test: MIC by two-fold serial dilution; format: cell-based; conditions: for MIC: two-fold serial dilution, at least three repeats
[3] = Self-assembly morphology by TEM; format: physicochemical; conditions: aqueous solution, 1 mM
[4] = Circular dichroism secondary structure; format: physicochemical; conditions: aqueous solution, 190–270 nm
Method in brief: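 The test compound was dissolved in sterile PBS and in 2.5 % SDS buffer (a membrane-mimetic hydrophobic environment), then filtered through 0.22 µm. Spectra were scanned at 190-270 nm with 1 nm bandwidth and 0.5 s interval in a 0.1 cm cuvette. Ellipticity (mdeg) was converted to molar residue ellipticity using residue number, peptide concentration and path length.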

Shewanella [5] = test: Cell membrane permeability, PI/FDA flow cytometry; format: cell-based; conditions: peptide at MIC, 37℃, 1 h; for bacteria distributed in Q1 and Q2 regions (disturbed membranes): Shewanella, sum of Q1 and Q2
Pseudomonas [6] = test: Cell membrane permeability, PI/FDA flow cytometry; format: cell-based; conditions: peptide at MIC, 37℃, 1 h, sum of Q1 and Q2
Pseudomonas [7] = test: Ultrastructural observation of treated bacteria; format: cell-based; conditions: cells treated with peptide
Shewanella [8] = test: Cell wall permeability; format: cell-based; conditions: peptide at MIC, 37℃, 4 h
Method in brief: (§1)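 Bacteria from a national culture collection were incubated with the test compound at the MIC (the control received an equal volume of sterile water) at 37°C for 4 h. Samples were centrifuged at 4°C and 5000 x g for 10 min, and alkaline phosphatase (AKP) was measured in the supernatant. Each experiment was done at least three times, reported as mean ± SD.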

Pseudomonas [9] = test: Cell wall permeability; format: cell-based; conditions: peptide at MIC, 37℃, 4 h
Method in brief: as §1

Substance: AKATKAAKALLKLWLL [AL-16]
MIC (Pseudomonas [1]): 16 µM
MIC (Shewanella [2]): 128 µM

Substance: APATPAAPALLPLWLL [AP-16]
self-assembly morphology [3]: did not exhibit an evident self-assembly morphology
antibacterial activity (in words) (Pseudomonas [1]; bacterial survival rate, S.2): no significant antibacterial activity
secondary structure [4]: randomly curled structure
antibacterial activity (in words) (Shewanella [2]; bacterial survival rate, S.2): no significant antibacterial activity

MIC (Pseudomonas [1]): 4 µM
MIC (Shewanella [2]): 4 µM
Substance: C8-AL-16: AL-16 with alkyl chain (C8) attached to the N-terminus (Octyl-AKATKAAKALLKLWLL)
bacteria in Q1 region (PI-positive, FDA-negative) (Shewanella [5]; Shewanella (Fig. 4D), flow cytometry): 38.80%
bacteria distributed in Q1 and Q2 regions (disturbed membranes) (Shewanella [5]): > 98%
self-assembly morphology [3]: nanospheres in the form of micelles
bacteria distributed in Q1 and Q2 regions (disturbed membranes) (Pseudomonas [6]): > 98%
morphological changes of bacterial cells (TEM) (Pseudomonas [7]): disrupted by lysis, and the contents leaked, resulting in serious damage
secondary structure [4]: β-folded structure
cell wall permeability (AKP leakage) (Shewanella [8]): significantly enhanced
cell wall permeability (AKP leakage) (Pseudomonas [9]): significantly enhanced

MIC (Pseudomonas [1]): 4 µM
MIC (Shewanella [2]): 4 µM
Substance: C12-AL-16: AL-16 with alkyl chain (C12) attached to the N-terminus (Dodecyl-AKATKAAKALLKLWLL)
bacteria distributed in Q1 and Q2 regions (disturbed membranes) (Shewanella [5]): > 98%
self-assembly morphology [3]: nanospheres in the form of micelles
bacteria distributed in Q1 and Q2 regions (disturbed membranes) (Pseudomonas [6]): > 98%
morphological changes of bacterial cells (TEM) (Pseudomonas [7]): bacterial contents were lost; however, the basic membrane structure was maintained
secondary structure [4]: α-helix
